Data as given in ChEMBL document CHEMBL1153963, “Phenanthrene-based tylophorine-1 (PBT-1) inhibits lung cancer cell growth through the Akt and NF-kappaB pathways” (J Med Chem, 2009).
≈ marks a conversion by molar mass, not a printed value.

Columns and labels:
[1] = Cytotoxicity against human CL1-0 cells assessed as growth inhibition after 48 hrs by MTS assay; format: functional, cell-based
How it was run: (§1)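 Cells seeded in four replicates at 2×10^3 per well in complete RPMI 1640 with drug (0, 0.1, 0.25, 0.5, 0.75 µg/mL in the cell-line panel), 48 h at 37 °C, 5% CO2. Viability read by MTS reagent, absorbance at 490 nm, expressed as percent of untreated control; IC50 taken as concentration giving 50% growth inhibition.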

CL1-0 [2] = assay: Effect on TNFRSF10B gene expression in human CL1-0 cells assessed as change in gene expression by RT-PCR relative to control; format: functional
How it was run: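 Microarray hits validated by real-time quantitative RT-PCR with SYBR Green chemistry and gene-specific primers; GAPDH used as internal control; fold change versus untreated control as mean ± SD.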

CL1-0 [3] = assay: Effect on TNFRSF10B gene expression in human CL1-0 cells assessed as change in gene expression at 0.5 ug/mL after 24 hrs by DNA microarray relative to control; format: functional
How it was run: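 Total RNA extracted from treated or untreated CL1-0 cells, mRNA isolated, hybridized to human DNA microarray; genes scored by statistically significant twofold expression difference versus untreated control; fold change given as mean ± SD.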

CL1-0 [4] = assay: Effect on IRAK1 gene expression in human CL1-0 cells assessed as change in gene expression by RT-PCR relative to control; format: functional
How it was run: (§2)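 Real-time quantitative RT-PCR on CL1-0 RNA to validate microarray changes, SYBR Green chemistry with gene-specific primers, GAPDH as internal control; fold change versus untreated control reported as mean ± SD.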

CL1-0 [5] = assay: Effect on BCL2L1 gene expression in human CL1-0 cells assessed as change in gene expression at 0.5 ug/mL after 24 hrs by DNA microarray relative to control; format: functional
How it was run: (§3)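 Total RNA from CL1-0 cells treated 24 h with 0.5 µg/mL drug or untreated; mRNA isolated and run on human DNA microarrays; genes with statistically significant twofold change versus control reported as fold change, mean ± SD.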

CL1-0 [6] = assay: Effect on PPP3CA gene expression in human CL1-0 cells assessed as change in gene expression by RT-PCR relative to control; format: functional; how it was run: as §2
CL1-0 [7] = assay: Effect on CFLAR gene expression in human CL1-0 cells assessed as change in gene expression by RT-PCR relative to control; format: functional; how it was run: as §2
CL1-0 [8] = assay: Effect on AKT3 gene expression in human CL1-0 cells assessed as change in gene expression by RT-PCR relative to control; format: functional; how it was run: as §2
A549 = assay: Cytotoxicity against human A549 cells assessed as growth inhibition after 48 hrs by MTS assay; format: functional, cell-based; conditions: A549, 48 h; how it was run: as §1
CL1-0 [9] = assay: Effect on MAP3K14 gene expression in human CL1-0 cells assessed as change in gene expression at 0.5 ug/mL after 24 hrs by DNA microarray relative to control; format: functional; how it was run: as §3
CL1-0 [10] = assay: Effect on PPP3CA gene expression in human CL1-0 cells assessed as change in gene expression at 0.5 ug/mL after 24 hrs by DNA microarray relative to control; format: functional; how it was run: as §3
CL1-0 [11] = assay: Effect on PDK1 gene expression in human CL1-0 cells assessed as change in gene expression by RT-PCR relative to control; format: functional; how it was run: as §2
CL1-0 [12] = assay: Effect on NFKB1A gene expression in human CL1-0 cells assessed as change in gene expression at 0.5 ug/mL after 24 hrs by DNA microarray relative to control; format: functional; how it was run: as §3
CL1-0 [13] = assay: Effect on IRAK1 gene expression in human CL1-0 cells assessed as change in gene expression at 0.5 ug/mL after 24 hrs by DNA microarray relative to control; format: functional; how it was run: as §3
CL1-0 [14] = assay: Effect on PRKACA gene expression in human CL1-0 cells assessed as change in gene expression at 0.5 ug/mL after 24 hrs by DNA microarray relative to control; format: functional; how it was run: as §3
CL1-0 [15] = assay: Effect on PIK3CD gene expression in human CL1-0 cells assessed as change in gene expression at 0.5 ug/mL after 24 hrs by DNA microarray relative to control; format: functional; how it was run: as §3
CL1-0 [16] = assay: Effect on PIK3CD gene expression in human CL1-0 cells assessed as change in gene expression by RT-PCR relative to control; format: functional; how it was run: as §2
CL1-0 [17] = assay: Effect on AKT3 gene expression in human CL1-0 cells assessed as change in gene expression at 0.5 ug/mL after 24 hrs by DNA microarray relative to control; format: functional; how it was run: as §3
PC-9 = assay: Cytotoxicity against human PC9 cells assessed as growth inhibition after 48 hrs by MTS assay; format: functional, cell-based; conditions: PC-9, 48 h; how it was run: as §1
CL1-0 [18] = assay: Induction of apoptosis in human CL1-0 cells at 0.25 ug/mL after 24 hrs by propidium iodide and annexin V staining; format: functional
How it was run: (§4)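 CL1-0 cells treated with increasing concentrations for 24 h, resuspended in Annexin-binding buffer, stained with Alexa Fluor 488 Annexin V and PI for 15 min at room temperature, analyzed by flow cytometry; single-stain controls set apoptotic and necrotic windows.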

CL1-0 [19] = assay: Effect on PDK1 gene expression in human CL1-0 cells assessed as change in gene expression at 0.5 ug/mL after 24 hrs by DNA microarray relative to control; format: functional; how it was run: as §3
CL1-0 [20] = assay: Induction of apoptosis in human CL1-0 cells at 0.5 ug/mL after 24 hrs by propidium iodide and annexin V staining; format: functional; how it was run: as §4
CL1-0 [21] = assay: Effect on NFKB1A gene expression in human CL1-0 cells assessed as change in gene expression by RT-PCR relative to control; format: functional; how it was run: as §2
CL1-0 [22] = assay: Effect on PRKACA gene expression in human CL1-0 cells assessed as change in gene expression by RT-PCR relative to control; format: functional; how it was run: as §2
[23] = Cytotoxicity against human CL1-5 cells assessed as growth inhibition after 48 hrs by MTS assay; format: functional, cell-based; conditions: CL1-5, 48 h; how it was run: as §1
CL1-0 [24] = assay: Effect on MAP3K14 gene expression in human CL1-0 cells assessed as change in gene expression by RT-PCR relative to control; format: functional; how it was run: as §2
CL1-0 [25] = assay: Induction of apoptosis in human CL1-0 cells at 0.75 ug/mL after 24 hrs by propidium iodide and annexin V staining; format: functional; how it was run: as §4
NCI-H460 = assay: Cytotoxicity against human H460 cells assessed as growth inhibition after 48 hrs by MTS assay; format: functional, cell-based; conditions: NCI-H460, 48 h; how it was run: as §1
CL1-0 [26] = assay: Effect on BCL2L1 gene expression in human CL1-0 cells assessed as change in gene expression by RT-PCR relative to control; format: functional; how it was run: as §2
CL1-0 [27] = assay: Effect on CFLAR gene expression in human CL1-0 cells assessed as change in gene expression at 0.5 ug/mL after 24 hrs by DNA microarray relative to control; format: functional; how it was run: as §3
[28] = Homo sapiens, CL1-0, 48 h, read-out: IC50

`COc1ccc2c(CNCCCCCCO)cc3cc4c(cc3c2c1)OCO4` showed an IC50 [1, 28] of over 2 µg/mL.

In the case of `COc1ccc2c(CN3CCC(CO)CC3)cc3cc4c(cc3c2c1)OCO4.Cl`, the IC50 [1, 28] is reported as 0.44 µg/mL and the IC50 ([1]; cl1-0) is reported as “Dose-dependent effect”.

For `COc1ccc2c(CN3CCC(CCO)CC3)cc3cc4c(cc3c2c1)OCO4`, the IC50 [1, 28] was 0.37 µg/mL (≈ 0.94 µM) and the IC50 ([1]; cl1-0) was “Dose-dependent effect”.

`COc1ccc2c(CN3CCN(c4ccc(Cl)cc4)CC3)cc3cc4c(cc3c2c1)OCO4` showed an IC50 [1, 28] of over 2 µg/mL.

`COc1ccc2c(CN3CCC(C(=O)O)CC3)cc3cc4c(cc3c2c1)OCO4` showed an IC50 [1, 28] of over 2 µg/mL.

Molecule `COc1ccc2c(CNCCCCCC(=O)O)cc3cc4c(cc3c2c1)OCO4` has an IC50 [1, 28] of over 2 µg/mL.

For `COc1ccc2c(CN3CCC(CO)CC3)cc3cc4c(cc3c2c1)OCO4`, the “fold change (FC)” value (CL1-0 [2]) was 1.71, the “fold change (FC)” value (CL1-0 [3]) was 2.53 and the “fold change (FC)” value (CL1-0 [4]) was 2.23. The “fold change (FC)” value (CL1-0 [5]) was 2.7, the “fold change (FC)” value (CL1-0 [6]) was 5.31 and the “fold change (FC)” value (CL1-0 [7]) was 2.8. For the same molecule, the “fold change (FC)” value (CL1-0 [8]) was 1.61, the IC50 (A549) was 0.2 µg/mL (≈ 0.527 µM) and the “fold change (FC)” value (CL1-0 [9]) was 2.25. For the same molecule, the “fold change (FC)” value (CL1-0 [10]) was 2.53, the “fold change (FC)” value (CL1-0 [11]) was 0.56 and the “fold change (FC)” value (CL1-0 [12]) was 2.23. The “fold change (FC)” value (CL1-0 [13]) was 2.1, the “fold change (FC)” value (CL1-0 [14]) was 5.38 and the “fold change (FC)” value (CL1-0 [15]) was 2.03. For the same molecule, the “fold change (FC)” value (CL1-0 [16]) was 1.69, the “fold change (FC)” value (CL1-0 [17]) was 0.48 and the IC50 (PC-9) was 0.2 µg/mL (≈ 0.527 µM). For the same molecule, the Activity (CL1-0 [18]) was 5.96%, the “fold change (FC)” value (CL1-0 [19]) was 0.26 and the Activity (CL1-0 [20]) was 9.56%. The “fold change (FC)” value (CL1-0 [21]) was 6.8, the IC50 [1, 28] was 0.81 µg/mL (≈ 2.13 µM) and the IC50 ([1]; cl1-0) was “Dose-dependent effect”. For the same molecule, the “fold change (FC)” value (CL1-0 [22]) was 1.39, the IC50 [23] was 0.2 µg/mL (≈ 0.527 µM) and the “fold change (FC)” value (CL1-0 [24]) was 2.94. For the same molecule, the Activity (CL1-0 [25]) was 11.03%, the IC50 (NCI-H460) was 0.2 µg/mL (≈ 0.527 µM) and the “fold change (FC)” value (CL1-0 [26]) was 1.83. For the same molecule, the “fold change (FC)” value (CL1-0 [27]) was 3.01.

Molecule `COc1ccc2c(CN3CCN(c4ccc(O)cc4)CC3)cc3cc4c(cc3c2c1)OCO4` has an IC50 [1, 28] of over 2 µg/mL.

In the case of `COc1ccc2c(CN3CCC(CCO)CC3)cc3cc4c(cc3c2c1)OCO4.Cl`, the IC50 [1, 28] is reported as 0.46 µg/mL and the IC50 ([1]; cl1-0) is reported as “Dose-dependent effect”.

In the case of `COc1ccc2c(CN3CCN(CCO)CC3)cc3cc4c(cc3c2c1)OCO4`, the IC50 [1, 28] is reported as over 2 µg/mL.
